Laboratory results as given in PubChem BioAssay.
Results filed as inconclusive are left out.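 The calls were made as follows, unless noted: active = RAM network inhibition above 8.4% in each of two replicates, 3 SD over the compound average; inconclusive = above 8.4% inhibition in only one replicate; inactive = 8.4% inhibition or less in each replicate.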

How the values were obtained:
[1] = S. cerevisiae growth inhibition in permissive medium (OD615), pilot counter-assay for S. cerevisiae lifespan shortening project, permissive growth control (AID 705;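 active = growth inhibition above 25% in both replicates, a cutoff set 3 SD above the mean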); details: OD615, 24 h, at 10 µM, hits give high values
Method in brief: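 assay system = Saccharomyces cerevisiae strain carrying genetically modified DeaD replicative-lifespan system | technique = absorbance (optical density) at 615 nm | buffer or medium = permissive raffinose/galactose medium | timing = cells pre-grown 4 h, then 24 h compound exposure, 30 °C humidified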

[2] = S. cerevisiae growth inhibition in restrictive medium, OD615, pilot screen, restrictive growth control, yeast lifespan reduction project (AID 706;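 active = growth inhibition above a set limit, 3 SD over mean compound inhibition, in both replicates, cut at about 43% in these data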;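 also: modified DeaD lifespan yeast strain shifted to restrictive glucose medium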); details: OD615, 48 h, at 10 µM, hits give high values
Method in brief: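 System: modified S. cerevisiae. Buffer or medium: CSMM-D glucose medium. Incubation: 4 h pre-growth plus 48 h compound exposure, 30 °C. Detection: absorbance (optical density) measured at 615 nm.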

[3] = doxorubicin toxicity protection in MRP-1 cells – H69AR cells, CellTiter-Glo, duplicate, MRP-1 activator project, pilot screen (AID 807;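 active = viability increase at or above a cutoff of the median across tested compounds plus 3 SD, cut at about 8.5% in these data, passing the limit was not always enough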;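 also: compound pretreatment 18-22 h then 72 h combined with doxorubicin; 0% = doxorubicin alone and 100% = vehicle without doxorubicin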); details: H69AR viability with doxorubicin, CellTiter-Glo luminescence; at 10 µM; hits give high values
[4] = viability of HCT116 without oncogenic beta-catenin – human colon tumor cells, pilot screen (AID 823;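 active = cell viability at or below a set limit in both duplicate runs, the limit being the all-compound median minus 4 SD, cut at about 23% in these data, passing the limit was not always enough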;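 also: 0% = wells killed by 20 µM Hyamine and 100% = untreated DMSO cell wells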); details: HCT116 beta-catenin knockout viability, CellTiter-Glo, 60 h; at 10 µM; hits give low values
[5] = viability of PTEN-null HCT116 cells – cell-based, HCT116 clonal line, CellTiter-Glo, pilot screen (AID 824;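 active = viability at or below 27.92% in each of two runs, the all-compound median minus 4 SD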;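 also: 0% = 20 µM Hyamine control and 100% = vehicle cell control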); details: HCT116 PTEN-deleted viability, 60 h, at 10 µM, hits give low values
[6] = RAM pathway blockade in budding yeast – dse1pr::URA3 reporter, 5-FOA selection, pilot screen (AID 869;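 active = inhibition over a set limit, the all-compound mean plus 3 SD, in both replicate runs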;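 also: 0% = DMSO wells with no growth and 100% = 10 µM 1-NA-PP1 with full growth; RAM network block rescues cells from 5-FOA so hits raise OD615 growth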); details: S. cerevisiae dse1pr::URA3 5-FOA growth, OD615, 2 d; at 10 µM; hits give high values; strain carries analog-sensitive mutant Cbk1 kinase
[7] = RAM signaling pathway blockade in yeast – S. cerevisiae, Pdr1DBD-CYC8 efflux-inhibited sensitized strain, primary screen (AID 1298);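 also: 0% = DMSO untreated cells without growth and 100% = 10 µM 1-NA-PP1 full growth; higher means more yeast growth rescued from 5-FOA killing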; details: S. cerevisiae cbk1-as DSE1-URA3 strain, 5-FOA growth OD615, 2 d; at 50 µM; hits give high values

Cc1ccc(C2c3c(oc4ccc(C)cc4c3=O)C(=O)N2CCCN2CCOCC2)cc1 (stereo not drawn)
inactive: growth inhibition [1] -8.48% | growth inhibition [2] -3.63% | viability increase [3] -5.72% | viability [4] 77.3% | viability [5] 84.1% | inhibition [6] 0.99% | RAM network inhibition [7] -1.21%

CCOC(=O)Cn1c(=O)oc2cc(S(=O)(=O)N3CCc4ccccc43)ccc21
inactive: growth inhibition [1] -6.21% | growth inhibition [2] 1.04% | viability increase [3] -1.01% | viability [4] 91.8% | viability [5] 93.8% | inhibition [6] -0.605% | RAM network inhibition [7] 2.93%

O=C(Nc1ccccc1F)C1CCCN(S(=O)(=O)c2cccc3cccnc23)C1 (stereo not drawn)
inactive: growth inhibition [1] -3.46% | growth inhibition [2] -7.69% | viability increase [3] -1.63% | viability [4] 92.3% | viability [5] 88.8% | inhibition [6] 1.49% | RAM network inhibition [7] 2.96%

CCCS(=O)(=O)n1nc(-c2ccc(OC)cc2OC)cc1N
inactive: growth inhibition [1] -6.52% | growth inhibition [2] -22.5% | viability increase [3] -2.51% | viability [4] 101% | viability [5] 102% | inhibition [6] -0.255% | RAM network inhibition [7] 4.63%

CCOC(=O)c1nnc2cc(-c3ccccc3)nn2c1C
inactive: growth inhibition [1] 3.76% | growth inhibition [2] 16% | viability increase [3] 0.86% | viability [4] 93.6% | viability [5] 95.3% | inhibition [6] 1.5% | RAM network inhibition [7] 0.86%

Cc1ccc(C)c(C(=O)COC(=O)c2ccc(Br)o2)c1
inactive: growth inhibition [1] -12.9% | growth inhibition [2] -17.1% | viability increase [3] -0.26% | viability [4] 94.2% | viability [5] 86.2% | inhibition [6] 0.38% | RAM network inhibition [7] 1.4%

CC(C)Sc1nnc(NC(=O)C2CC2)s1
inactive: growth inhibition [1] -12.6% | growth inhibition [2] -3.5% | viability increase [3] -0.09% | viability [4] 98.1% | viability [5] 102% | inhibition [6] 1.93% | RAM network inhibition [7] 3.62%

O=C(Nn1nnnc1Nc1ccccc1)C12CC3CC(CC(C3)C1)C2
inactive: growth inhibition [1] -3.62% | growth inhibition [2] -2.85% | viability increase [3] -5.83% | viability [4] 85.2% | viability [5] 86.5% | inhibition [6] 2.17% | RAM network inhibition [7] 4.63%

O=C(CCS(=O)(=O)c1cccc2nonc12)N1CCCc2ccccc21
inactive: growth inhibition [1] -10.4% | growth inhibition [2] -22.1% | viability increase [3] -4.61% | viability [4] 92.8% | viability [5] 92.9% | inhibition [6] 2.08% | RAM network inhibition [7] 8.49%

COc1ccc(C2CC(=O)C3=C(C2)NC(C)=C(C#N)C3c2ccc(N(C)C)cc2)cc1 (stereo not drawn)
inactive: growth inhibition [1] -6.35% | growth inhibition [2] 7.55% | viability increase [3] 0.06% | viability [4] 78.5% | viability [5] 75.8% | inhibition [6] 2.72% | RAM network inhibition [7] 5.79%

COc1ccc(C2=NOC(C(=O)N3CCN(c4ccccc4OC)CC3)C2)cc1 (stereo not drawn)
inactive: growth inhibition [1] -7.36% | growth inhibition [2] 0.135% | viability increase [3] 2.8% | viability [4] 99.9% | viability [5] 88.5% | inhibition [6] 2.17% | RAM network inhibition [7] 4.09%

S=c1nc(-c2ccccc2)n(CCCn2ccnc2)c2c1CCCC2
inactive: growth inhibition [1] -6.46% | growth inhibition [2] -0.21% | viability increase [3] 0.85% | viability [4] 102% | viability [5] 95.6% | inhibition [6] 2.03% | RAM network inhibition [7] -0.69%

Cn1c(=O)oc2cc(S(=O)(=O)N3CCc4ccccc4C3)ccc21
inactive: growth inhibition [1] -14.7% | growth inhibition [2] -5.15% | viability increase [3] -2.36% | viability [4] 99.2% | viability [5] 91.9% | inhibition [6] 2.58% | RAM network inhibition [7] 5.77%

O=C(CCC1CC(=O)Nc2ccccc21)NCc1cccnc1 (stereo not drawn)
inactive: growth inhibition [1] -10.7% | growth inhibition [2] -2.23% | viability increase [3] -1.06% | viability [4] 102% | viability [5] 90.5% | inhibition [6] 1.1% | RAM network inhibition [7] 12.5%

O=c1c2ccccc2nc(SCc2nnc(-c3ccccc3)o2)n1-c1ccccc1
inactive: growth inhibition [1] -13.1% | growth inhibition [2] -8.7% | viability increase [3] -3.18% | viability [4] 75.4% | viability [5] 84.6% | inhibition [6] 1.96% | RAM network inhibition [7] 5.69%

Cc1noc(C)c1S(=O)(=O)N(CC(=O)NCc1ccc2c(c1)OCO2)c1ccc(C(C)C)cc1
inactive: growth inhibition [1] -13.7% | growth inhibition [2] -8.46% | viability increase [3] -2.92% | viability [4] 82.7% | viability [5] 76.2% | inhibition [6] -0.54% | RAM network inhibition [7] 6.57%

CCCCCn1c(=O)[nH]c2cc(C(=O)O)ccc2c1=O
inactive: growth inhibition [1] -13.9% | growth inhibition [2] -12.1% | viability increase [3] -1.3% | viability [4] 102% | viability [5] 90.7% | inhibition [6] 1.91% | RAM network inhibition [7] 2.2%

Cc1ccc(-n2c(SCC(=O)NCC3CCCO3)nc3c(c2=O)SCC3)cc1 (stereo not drawn)
inactive: growth inhibition [1] -10.7% | growth inhibition [2] -16.9% | viability increase [3] -1.96% | viability [4] 100% | viability [5] 96.7% | inhibition [6] 3.09% | RAM network inhibition [7] 2.18%

Cc1cc(C)cc(Nc2cc(C)nc3nc(C)nn23)c1
inactive: growth inhibition [1] -3.56% | growth inhibition [2] 11.6% | viability increase [3] -2.41% | viability [4] 95.9% | viability [5] 90.8% | inhibition [6] 1.87% | RAM network inhibition [7] -0.26%

COc1ccc(-n2ncc3c(N(C)C4CCCCC4)ncnc32)cc1
inactive: growth inhibition [1] -13.1% | growth inhibition [2] -9.66% | viability increase [3] -3.73% | viability [4] 85.5% | viability [5] 77.9% | inhibition [6] 1.76% | RAM network inhibition [7] 4.58%

O=C(CNC(=O)c1ccccc1F)NC1CC1
inactive: growth inhibition [1] -8.56% | growth inhibition [2] -2.84% | viability increase [3] -2.87% | viability [4] 99.3% | viability [5] 96.4% | inhibition [6] 0.76% | RAM network inhibition [7] 6.17%

O=S(=O)(c1cccc(-n2cnnn2)c1)N1CCOCC1
inactive: growth inhibition [1] -5.21% | growth inhibition [2] -3.17% | viability increase [3] -1.69% | viability [4] 94.3% | viability [5] 93% | inhibition [6] 1.6% | RAM network inhibition [7] 2.96%

Cc1ccc(Cn2c(CN3CC(C)OC(C)C3)nc3c2c(=O)n(C)c(=O)n3C)cc1 (stereo not drawn)
inactive: growth inhibition [1] -5.45% | growth inhibition [2] -10.8% | viability increase [3] -1.28% | viability [4] 96.1% | viability [5] 95.1% | inhibition [6] 2.09% | RAM network inhibition [7] 1.95%

O=C(Nc1nnc(-c2ccco2)o1)C1CCCCC1
inactive: growth inhibition [1] -17% | growth inhibition [2] -13.8% | viability increase [3] -1.58% | viability [4] 99.1% | viability [5] 93.2% | inhibition [6] 1.52% | RAM network inhibition [7] 0.58%
